# Assay results: ChEMBL document CHEMBL1165943, “Design and synthesis of new anticancer pyrimidines with multiple-kinase inhibitory effect” (Bioorg Med Chem, 2010)
# What was measured:
# SN12C = experiment: Growth inhibition of human SN12C cells after 48 hrs by sulforhodamine B assay; format: functional, cell-based; settings: for CC50: read-out: LC50 (the source's name)
# Procedure, shortened: (§1)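 Cells grown in RPMI 1640 with 5% FBS and 2 mM L-glutamine, seeded at 5,000–40,000 cells/well according to doubling time. After 24 h, time-zero plates are TCA-fixed. Five concentrations (10-fold or ½log dilutions, DMSO stocks) are applied for 48 h at 37 °C, 5% CO₂. Cells are TCA-fixed, SRB-stained and read at 515 nm. IC₅₀ is taken from [(Ti−Tz)/(C−Tz)]×100 = 50.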
# OVCAR-3 = experiment: Cytotoxicity against human OVCAR-3 cells assessed as cell growth at 100 nM after 48 hrs by sulforhodamine B assay; format: functional; settings: OVCAR-3, 48 h, read-out: Activity
# KM12 = experiment: Growth inhibition of human KM12 cells after 48 hrs by sulforhodamine B assay; format: functional, cell-based; settings: KM12, 48 h; for CC50: read-out: LC50 (the source's name); procedure, shortened: as §1
# K562 = experiment: Cytotoxicity against human K562 cells assessed as cell growth at 1 uM after 48 hrs by sulforhodamine B assay; format: functional; settings: K562, 48 h, read-out: Activity
# Malme-3M [1] = experiment: Cytotoxicity against human MALME-3M cells assessed as cell growth at 1 uM after 48 hrs by sulforhodamine B assay; format: functional; settings: read-out: Activity
# OVCAR-8 = experiment: Cytotoxicity against human OVCAR8 cells assessed as cell growth at 10 uM after 48 hrs by sulforhodamine B assay; format: functional; settings: OVCAR-8, 48 h, read-out: Activity
# NCI-H522 [2] = experiment: Growth inhibition of human NCI-H522 cells after 48 hrs by sulforhodamine B assay; format: functional, cell-based; settings: NCI-H522, 48 h; for CC50: read-out: LC50 (the source's name); procedure, shortened: as §1
# UO-31 = experiment: Cytotoxicity against human UO31 cells assessed as cell growth at 0.01 uM after 48 hrs by sulforhodamine B assay; format: functional; settings: UO-31, 48 h, read-out: Activity
# MDA-MB-231 = experiment: Cytotoxicity against human MDA-MB-231 cells assessed as cell growth at 1 uM after 48 hrs by sulforhodamine B assay; format: functional; settings: MDA-MB-231, 48 h, read-out: Activity
# HT-29 = experiment: Cytotoxicity against human HT-29 cells assessed as cell growth at 0.001 uM after 48 hrs by sulforhodamine B assay; format: functional; settings: HT-29, 48 h, read-out: Activity
# TK-10 [3] = experiment: Cytotoxicity against human TK10 cells assessed as cell growth at 0.001 uM after 48 hrs by sulforhodamine B assay; format: functional; settings: TK-10, 48 h, read-out: Activity
# U-251 = experiment: Cytotoxicity against human U251 cells assessed as cell growth at 100 nM after 48 hrs by sulforhodamine B assay; format: functional; settings: U-251, 48 h, read-out: Activity
# SF-295 = experiment: Cytotoxicity against human SF295 cells assessed as cell growth at 0.001 uM after 48 hrs by sulforhodamine B assay; format: functional; settings: SF-295, 48 h, read-out: Activity
# TK-10 [4] = experiment: Cytotoxicity against human TK10 cells assessed as cell growth at 1 uM after 48 hrs by sulforhodamine B assay; format: functional; settings: TK-10, 48 h, read-out: Activity
# Malme-3M [5] = experiment: Cytotoxicity against human MALME-3M cells assessed as cell growth at 10 uM after 48 hrs by sulforhodamine B assay; format: functional; settings: read-out: Activity
# HOP-62 = experiment: Cytotoxicity against human HOP62 cells assessed as cell growth at 10 uM after 48 hrs by sulforhodamine B assay; format: functional; settings: HOP-62, 48 h, read-out: Activity
# NCI-H522 [6] = experiment: Cytotoxicity against human NCI-H522 cells assessed as cell growth at 0.01 uM after 48 hrs by sulforhodamine B assay; format: functional; settings: NCI-H522, 48 h, read-out: Activity
# [7] = Cytotoxicity against human Hs 578T cells assessed as cell growth at 100 nM after 48 hrs by sulforhodamine B assay; format: functional; settings: read-out: Activity
# NCI-H522 [8] = experiment: Cytotoxicity against human NCI-H522 cells assessed as cell growth at 1 uM after 48 hrs by sulforhodamine B assay; format: functional; settings: NCI-H522, 48 h, read-out: Activity
# IGROV-1 = experiment: Cytotoxicity against human IGROV1 cells assessed as cell growth at 10 uM after 48 hrs by sulforhodamine B assay; format: functional; settings: IGROV-1, 48 h, read-out: Activity
# NCI-H460 [9] = experiment: Cytotoxicity against human NCI-H460 cells assessed as cell growth at 0.001 uM after 48 hrs by sulforhodamine B assay; format: functional; settings: NCI-H460, 48 h, read-out: Activity
# EKVX = experiment: Cytotoxicity against human EKVX cells assessed as cell growth at 100 nM after 48 hrs by sulforhodamine B assay; format: functional; settings: read-out: Activity
# [10] = Cytotoxicity against human Hs 578T cells assessed as cell growth at 0.01 uM after 48 hrs by sulforhodamine B assay; format: functional; settings: read-out: Activity
# MDA-MB-435 = experiment: Cytotoxicity against human MDA-MB-435 cells assessed as cell growth at 0.001 uM after 48 hrs by sulforhodamine B assay; format: functional; settings: MDA-MB-435, 48 h, read-out: Activity
# NCI-H23 = experiment: Cytotoxicity against human NCI-H23 cells assessed as cell growth at 10 uM after 48 hrs by sulforhodamine B assay; format: functional; settings: NCI-H23, 48 h, read-out: Activity
# NCI-H460 [11] = experiment: Cytotoxicity against human NCI-H460 cells assessed as cell growth at 100 nM after 48 hrs by sulforhodamine B assay; format: functional; settings: NCI-H460, 48 h, read-out: Activity
# M14 = experiment: Cytotoxicity against human M14 cells assessed as cell growth at 1 uM after 48 hrs by sulforhodamine B assay; format: functional; settings: M14, 48 h, read-out: Activity
# HCT-15 = experiment: Cytotoxicity against human HCT15 cells assessed as cell growth at 0.001 uM after 48 hrs by sulforhodamine B assay; format: functional; settings: HCT-15, 48 h, read-out: Activity
# LOX IMVI = experiment: Cytotoxicity against human LOXIMVI cells assessed as cell growth at 1 uM after 48 hrs by sulforhodamine B assay; format: functional; settings: read-out: Activity
# 786-0 = experiment: Growth inhibition of human 786-0 cells after 48 hrs by sulforhodamine B assay; format: functional, cell-based; settings: 786-0, 48 h
# Procedure, shortened: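 Five-dose SRB assay. Cells in RPMI 1640 with 5% FBS and 2 mM L-glutamine were seeded at 5,000–40,000 cells/well, with a TCA-fixed time-zero plate (Tz) taken at 24 h. Compound stocks were in DMSO, serially diluted 10-fold or ½-log to five concentrations, and incubated 48 h at 37 °C. Plates were stained with SRB and read at 515 nm. IC₅₀ was taken where [(Ti−Tz)/(C−Tz)]×100 = 50.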
structure (smiles),measurement,setting,value
CC(=O)Nc1cccc(-c2ccc(-c3ccnc(NC(=O)Nc4cc(C(F)(F)F)cc(C(F)(F)F)c4)n3)cn2)c1.Cl,GI50,SN12C,9.29 µM
same,IC50,SN12C,9.29 µM
same,TGI,SN12C,23.8 µM
same,CC50,SN12C,57.7 µM
same,growth at 0.1 µM,OVCAR-3,67%
same,GI50,KM12,2590 nM
same,IC50,KM12,2590 nM
same,TGI,KM12,8.01 µM
same,CC50,KM12,27.9 µM
same,growth at 1 µM,K562,-1%
same,growth at 1 µM,Malme-3M [1],-50%
same,growth at 10 µM,OVCAR-8,-84%
same,GI50,NCI-H522 [2],1710 nM
same,IC50,NCI-H522 [2],1.71 µM
same,TGI,NCI-H522 [2],5.85 µM
same,CC50,NCI-H522 [2],35.3 µM
same,growth at 0.01 µM,UO-31,87%
same,growth at 1 µM,MDA-MB-231,30%
same,growth at 0.001 µM,HT-29,106%
same,growth at 0.001 µM,TK-10 [3],103%
same,growth at 0.1 µM,U-251,85%
same,growth at 0.001 µM,SF-295,98%
same,growth at 1 µM,TK-10 [4],80%
same,growth at 10 µM,Malme-3M [5],-49%
same,growth at 10 µM,HOP-62,-36%
same,growth at 0.01 µM,NCI-H522 [6],77%
same,growth at 0.1 µM,[7],97%
same,growth at 1 µM,NCI-H522 [8],-22%
same,growth at 10 µM,IGROV-1,-21%
same,growth at 0.001 µM,NCI-H460 [9],95%
same,growth at 0.1 µM,EKVX,63%
same,growth at 0.01 µM,[10],99%
same,growth at 0.001 µM,MDA-MB-435,97%
same,growth at 10 µM,NCI-H23,-69%
same,growth at 0.1 µM,NCI-H460 [11],79%
same,growth at 1 µM,M14,-68%
same,growth at 0.001 µM,HCT-15,96%
same,growth at 1 µM,LOX IMVI,-40%
same,GI50,786-0,3.66 µM
same,IC50,786-0,3.66 µM
same,LC50 (50% lethal concentration),786-0,39.9 µM
same,TGI,786-0,15.9 µM
CC(=O)c1ccccc1-c1ccc(-c2ccnc(NC(=O)Nc3cc(N4CCOCC4)cc(C(F)(F)F)c3)n2)cn1,GI50,SN12C,1.27 µM
same,IC50,SN12C,> 100 µM
same,TGI,SN12C,> 100 µM
same,CC50,SN12C,> 100 µM
same,growth at 0.1 µM,OVCAR-3,109%
same,GI50,KM12,> 100000 nM
same,IC50,KM12,> 100000 nM
same,TGI,KM12,> 100 µM
same,CC50,KM12,> 100 µM
same,growth at 1 µM,K562,79%
same,growth at 1 µM,Malme-3M [1],24%
same,growth at 10 µM,OVCAR-8,53%
same,GI50,NCI-H522 [2],> 100000 nM
same,IC50,NCI-H522 [2],63.2 µM
same,TGI,NCI-H522 [2],> 100 µM
same,CC50,NCI-H522 [2],> 100 µM
same,growth at 0.01 µM,UO-31,91%
same,growth at 1 µM,MDA-MB-231,35%
same,growth at 0.001 µM,HT-29,103%
same,growth at 0.001 µM,TK-10 [3],103%
same,growth at 0.1 µM,U-251,93%
same,growth at 0.001 µM,SF-295,93%
same,growth at 1 µM,TK-10 [4],32%
same,growth at 10 µM,Malme-3M [5],61%
same,growth at 10 µM,HOP-62,19%
same,growth at 0.01 µM,NCI-H522 [6],103%
same,growth at 0.1 µM,[7],77%
same,growth at 1 µM,NCI-H522 [8],90%
same,growth at 10 µM,IGROV-1,41%
same,growth at 0.001 µM,NCI-H460 [9],109%
same,growth at 0.1 µM,EKVX,91%
same,growth at 0.01 µM,[10],101%
same,growth at 0.001 µM,MDA-MB-435,98%
same,growth at 10 µM,NCI-H23,60%
same,growth at 0.1 µM,NCI-H460 [11],91%
same,growth at 1 µM,M14,9%
same,growth at 0.001 µM,HCT-15,98%
same,growth at 1 µM,LOX IMVI,54%
same,GI50,786-0,9.42 µM
same,IC50,786-0,13 µM
same,LC50 (50% lethal concentration),786-0,> 100 µM
same,TGI,786-0,> 100 µM
